Test results reported in ChEMBL document CHEMBL4311975, “Exploration of the antibiotic potentiating activity of indolglyoxylpolyamines” (Eur J Med Chem, 2019).
≈ marks a conversion by molar mass, not a printed value.

What was measured:
[1] = test system: Pseudomonas aeruginosa; experiment: Potentiation of erythromycin-induced antibacterial activity against Pseudomonas aeruginosa ATCC 27853 assessed as concentration required to restore 2 ug/ml erythromycin activity measured after 18 hrs; type: functional
[2] = test system: Pseudomonas aeruginosa; experiment: Potentiation of chloramphenicol-induced antibacterial activity against Pseudomonas aeruginosa ATCC 27853 assessed as concentration required to restore 2 ug/ml chloramphenicol activity measured after 18 hrs; type: functional
[3] = test system: Staphylococcus aureus; experiment: Antibacterial activity against Staphylococcus aureus ATCC 25923 assessed as growth inhibition incubated for 18 hrs by broth dilution method; type: functional; conditions: ATCC 25923, 18 h
In short: (§1)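 Broth microdilution following CA-SFM recommendations. Inoculum was 10^5 CFU in Mueller-Hinton broth with two-fold serial drug dilutions. Plates were incubated 18 h at 37 °C. MIC was the lowest concentration giving complete inhibition of visible growth. Values are means, n = 3.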

[4] = test system: Acinetobacter baumannii; experiment: Potentiation of chloramphenicol-induced antibacterial activity against Acinetobacter baumannii AYE assessed as concentration required to restore 2 ug/ml chloramphenicol activity measured after 18 hrs; type: functional
[5] = test system: Pseudomonas aeruginosa; experiment: Potentiation of doxycycline-induced antibacterial activity against Pseudomonas aeruginosa ATCC 27853 assessed as concentration required to restore 2 ug/ml doxycycline activity measured after 18 hrs; type: functional
In short: (§2)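 Inoculum was 5×10^5 CFU in MHB with two-fold serial dilutions of adjuvant plus fixed doxycycline at 2 μg/mL. […] Repeated independently in triplicate.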

[6] = test system: Klebsiella pneumoniae; experiment: Potentiation of chloramphenicol-induced antibacterial activity against Klebsiella pneumoniae ATCC 13443 assessed as concentration required to restore 2 ug/ml chloramphenicol activity measured after 18 hrs; type: functional
[7] = Hemolytic activity against Sprague-Dawley rat RBC assessed as release of hemoglobin at 50 uM incubated for 1 hr relative to control; type: ADME, cell-based, Erythrocyte; conditions: red blood cells (erythrocytes), read-out: Activity
In short: (§3)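 Fresh Sprague-Dawley rat erythrocytes were washed in saline and resuspended at 2% v/v. Cells were incubated with compound in DMSO/PBS for 1 h at 37 °C, then centrifuged at 200 g, and supernatant absorbance read at 540 nm. Results were normalised to DMSO/PBS (0%) and 0.1% Triton X-100 (100%). Single-point testing used 50 μM; HC50 came from 10-point curves. Means of three experiments.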

[8] = test system: Acinetobacter baumannii; experiment: Potentiation of erythromycin-induced antibacterial activity against Acinetobacter baumannii AYE assessed as concentration required to restore 2 ug/ml erythromycin activity measured after 18 hrs; type: functional
[9] = test system: Klebsiella pneumoniae; experiment: Potentiation of doxycycline-induced antibacterial activity against Klebsiella pneumoniae ATCC 13443 assessed as concentration required to restore 2 ug/ml doxycycline activity measured after 18 hrs; type: functional; in short: as §2
[10] = test system: Escherichia coli; experiment: Potentiation of erythromycin-induced antibacterial activity against Escherichia coli ATCC 25922 assessed as concentration required to restore 2 ug/ml erythromycin activity measured after 18 hrs; type: functional
[11] = test system: Pseudomonas aeruginosa; experiment: Potentiation of nalidixic acid-induced antibacterial activity against Pseudomonas aeruginosa ATCC 27853 assessed as concentration required to restore 2 ug/ml nalidixic acid activity measured after 18 hrs; type: functional
[12] = Hemolytic activity against Sprague-Dawley rat RBC assessed as release of hemoglobin incubated for 1 hr; type: ADME, cell-based, Erythrocyte; conditions: red blood cells (erythrocytes); in short: as §3
[13] = test system: Cryptococcus neoformans; experiment: Antifungal activity against Cryptococcus neoformans ATCC 208821 assessed as growth inhibition incubated for 36 hrs by resazurin dye based assay; type: functional; conditions: ATCC 208821, 36 h
In short: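 Cryptococcus was grown 3 days on YPD agar at 30 °C, suspended, and diluted in YNB broth to 2.5×10^3 CFU/mL. Cells were exposed to 0.008–32 μg/mL compound (final), in duplicate, for 36 h at 35 °C without shaking. Resazurin (0.006% final) was added for a further 3 h. MIC was read from absorbance at OD570–600. Means, n = 2.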

[14] = test system: Pseudomonas aeruginosa; experiment: Antibacterial activity against Pseudomonas aeruginosa ATCC 27853 assessed as growth inhibition incubated for 18 hrs by broth dilution method; type: functional; conditions: ATCC 27853, 18 h; in short: as §1
[15] = test system: Acinetobacter baumannii; experiment: Potentiation of doxycycline-induced antibacterial activity against Acinetobacter baumannii AYE assessed as concentration required to restore 2 ug/ml doxycycline activity measured after 18 hrs; type: functional; in short: as §2
[16] = test system: Acinetobacter baumannii; experiment: Antibacterial activity against Acinetobacter baumannii ATCC 19606 assessed as growth inhibition incubated for 18 hrs by resazurin dye based assay; type: functional; conditions: ATCC 19606 = CIP 70.34 = JCM 6841, 18 h
In short: (§4)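 Overnight cultures were diluted 40-fold in MHB and grown 1.5–2 h at 37 °C to mid-log phase. Cells were added at 5×10^5 CFU/mL final to two-fold compound dilutions (0.008–32 μg/mL final), in duplicate, for 18 h at 37 °C. Resazurin (0.001% final) was added for 2 h and MIC read by eye. Means, n = 2.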

[17] = test system: Candida albicans; experiment: Antifungal activity against Candida albicans ATCC 90028 assessed as growth inhibition incubated for 36 hrs by resazurin dye based assay; type: functional; conditions: ATCC 90028, 36 h
In short: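 Yeast was grown 3 days on YPD agar at 30 °C. Colonies were suspended and diluted in YNB broth to 2.5×10^3 CFU/mL, then added to two-fold compound dilutions (0.008–32 μg/mL final), in duplicate. Plates stood 36 h at 35 °C without shaking. Means, n = 2.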

[18] = test system: Klebsiella pneumoniae; experiment: Potentiation of nalidixic acid-induced antibacterial activity against Klebsiella pneumoniae ATCC 13443 assessed as concentration required to restore 2 ug/ml nalidixic acid activity measured after 18 hrs; type: functional
[19] = test system: Escherichia coli; experiment: Antibacterial activity against Escherichia coli ATCC 25922 assessed as growth inhibition incubated for 18 hrs by broth dilution method; type: functional; conditions: ATCC 25922, 18 h; in short: as §1
[20] = test system: Klebsiella pneumoniae; experiment: Potentiation of erythromycin-induced antibacterial activity against Klebsiella pneumoniae ATCC 13443 assessed as concentration required to restore 2 ug/ml erythromycin activity measured after 18 hrs; type: functional
[21] = test system: L6; experiment: Cytotoxicity against rat L6 cells measured after 72 hrs by alamar blue assay; type: cell-based; conditions: L6, 72 h
In short: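 Rat L6 myoblasts, 4×10^4/well in RPMI 1640 with L-glutamine and 10% FBS, received seven 3-fold dilutions (90 to 0.123 μg/mL) for 72 h. Alamar Blue was added for 2 h and fluorescence read at ex 536/em 588 nm. Podophyllotoxin served as reference. Means, n = 2.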

[22] = test system: Escherichia coli; experiment: Potentiation of doxycycline-induced antibacterial activity against Escherichia coli ATCC 25922 assessed as concentration required to restore 2 ug/ml doxycycline activity measured after 18 hrs; type: functional; in short: as §2
[23] = test system: Acinetobacter baumannii; experiment: Potentiation of nalidixic acid-induced antibacterial activity against Acinetobacter baumannii AYE assessed as concentration required to restore 2 ug/ml nalidixic acid activity measured after 18 hrs; type: functional
[24] = test system: Klebsiella pneumoniae; experiment: Antibacterial activity against Klebsiella pneumoniae ATCC 700603 assessed as growth inhibition incubated for 18 hrs by resazurin dye based assay; type: functional; conditions: Klebsiella pneumoniae, 700603, 18 h; in short: as §4
[25] = test system: Escherichia coli; experiment: Potentiation of nalidixic acid-induced antibacterial activity against Escherichia coli ATCC 25922 assessed as concentration required to restore 2 ug/ml nalidixic acid activity measured after 18 hrs; type: functional
[26] = test system: Staphylococcus intermedius; experiment: Antibacterial activity against Staphylococcus intermedius 1051997 assessed as growth inhibition incubated for 18 hrs by broth dilution method; type: functional; conditions: Staphylococcus intermedius, 1051997, 18 h; in short: as §1
[27] = test system: Escherichia coli; experiment: Potentiation of chloramphenicol-induced antibacterial activity against Escherichia coli ATCC 25922 assessed as concentration required to restore 2 ug/ml chloramphenicol activity measured after 18 hrs; type: functional
[28] = Cytotoxicity against human HEK293 cells measured after 20 hrs by resazurin dye based fluorescence assay; type: cell-based
In short: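 HEK293 cells, 5,000/well in DMEM with 10% FBS, were exposed to compound for 20 h at 37 °C, 5% CO2. Resazurin (100 μM final) was added for 3 h, then fluorescence read at ex 560/em 590. Signal was normalised to tamoxifen (74 μg/mL, 0%) and untreated growth (100%), and CC50 came from dose-response fitting. Top dose 32 μg/mL. Means, n = 2.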

| SMILES | Activity [1] [µM] | Activity [2] [µM] | MIC [3] [µM] | Activity [4] [µM] | Activity [5] [µM] | Activity [6] [µM] | hemolysis at 1 h, 50 µM [7] [%] | Activity [8] [µM] | Activity [9] [µM] | Activity [10] [µM] | Activity [11] [µM] | MIC [13] [µM] | MIC [14] [µM] | Activity [15] [µM] | MIC [16] [µM] | MIC [17] [µM] | Activity [18] [µM] | MIC [19] [µM] | Activity [20] [µM] | IC50 [21] [µM] | other results |
| --- | --- | --- | --- | --- | --- | --- | --- | --- | --- | --- | --- | --- | --- | --- | --- | --- | --- | --- | --- | --- | --- |
| O=C(NCCCNCCCCNCCCNC(=O)C(=O)c1c[nH]c2cc(Br)ccc12)C(=O)c1c[nH]c2cc(Br)ccc12 | 200 | >200 | 6.25 (≈ 4.39 µg/mL) | >200 | 6.25 to 12.5 | 200 | 91 | 25 | 6.25 | 50 | 50 | 1.1 (≈ 0.773 µg/mL) | 100 (≈ 70.2 µg/mL) | 25 | > 34 | 17.2 (≈ 12.1 µg/mL) | 25 | 100 (≈ 70.2 µg/mL) | 50 | 7.7 | HC50 at 1 h [12]: 20 µM; Activity [22]: 6.25 µM; Activity [23]: 200 µM; MIC [24]: > 34 µM; Activity [25]: >200 µM; MIC [26]: 3.12 µM (≈ 2.2 µg/mL); Activity [27]: >200 µM |
| COc1cccc2c(C(=O)C(=O)NCCCNCCCCNCCCNC(=O)C(=O)c3c[nH]c4c(OC)cccc34)c[nH]c12 | 100 | 30 | 15 (≈ 9.07 µg/mL) | >200 | 3.75 to 7.5 | >200 | 0 | >200 | >200 | >200 | 60 | > 38.4 | > 200 | 15 | > 38.4 | 38.4 (≈ 23.2 µg/mL) | >200 | > 200 | >200 | 62 | Activity [22]: 3.75 µM; Activity [23]: >200 µM; MIC [24]: > 38.4 µM; Activity [25]: >200 µM; Activity [27]: >200 µM; CC50 at 20 h [28]: 27.1 µM |
